In ChEMBL document CHEMBL5038594, “Structural Fine-Tuning of Desmuramylpeptide NOD2 Agonists Defines Their In Vivo Adjuvant Activity” (J Med Chem, 2021):
Calls of active or inactive are those of the source. The rule behind the calls is not given here.

How the values were obtained:
[1] = Cytotoxicity against HEK-Blue hNOD2 cells assessed as reduction in metabolic activity at 20 uM incubated for 18 hrs by MTS assay; type: toxicity, cell-based; conditions: human, hek-blue hnod2, 18 h
Method in brief: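 HEK-Blue NOD2 cells, 40 000 per well, exposed to 20 μM compound or 0.1% DMSO for 18 h at 37 °C, 5% CO2. Metabolic activity measured by MTS (CellTiter 96 AQueous One) reagent. Duplicates, two independent biological replicates.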

K562 [2] = experiment: Cytotoxicity against human K562 cells cocultured with human PBMC cells assessed as inhibition of cell proliferation at 100 nM incubated with PBMC cells for 18 hrs followed by co-incubation with K562 cells for 4 hrs by SYTOX blue staining based flow cytometric analysis; type: functional
Method in brief: (§1)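 Effector cells are freshly Ficoll-isolated human PBMCs, 4 × 10^5 per well, pretreated 18 h with compound or 0.1% DMSO. CFSE-labelled K562 or MEC1 targets, 1 × 10^4 per well, are then added at 40:1 effector:target ratio and co-incubated 4 h at 37 °C. Dead targets are CFSE+/Sytox blue+ by flow cytometry. Results are relative to vehicle. Duplicates; three (MEC1) or four (K562) independent experiments. One-way ANOVA with Dunnett.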

PBMC [3] = experiment: Immunostimulatory activity in human PBMC cells assessed as increase in LPS-induced IL-8 production at 2 uM incubated for 18 hrs by flow cytometry analysis; type: functional, cell-based
Method in brief: (§2)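 Human PBMCs from healthy donors, 1 × 10^6 cells/mL in RPMI 1640 with 10% FBS, treated with 2 μM compound or 0.1% DMSO, without or with LPS 10 ng/mL, for 18 h at 37 °C. Supernatant cytokines quantified by cytometric bead array (human inflammatory panel) on a flow cytometer against recombinant standards. Four independent donors. Repeated-measures one-way ANOVA with Dunnett.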

K562 [4] = experiment: Cytotoxicity against human K562 cells cocultured with human PBMC cells assessed as inhibition of cell proliferation at 1 uM incubated with PBMC cells for 18 hrs followed by co-incubation with K562 cells for 4 hrs by SYTOX blue staining based flow cytometric analysis; type: functional; method in brief: as §1
BMDC = experiment: Induction of mouse BMDC-mediated ovalbumin specific CD4+ T cell activation assessed as increase in CD25 expression at 10 uM incubated for 72 hrs by CFSE staining based flow cytometric analysis; type: functional
Method in brief: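 BMDCs from C57BL/6 mouse tibia (7 days in GM-CSF 20 ng/mL, >90% CD11c+) pulsed 18 h with compound (1 or 10 μM) plus ovalbumin 50 μg/mL, then washed. They were cocultured 72 h with CFSE-labelled naive OT-II CD4+ T cells. CD25+/CFSE-low fraction of live Thy1.2+CD4+ cells read by flow cytometry; supernatant cytokines also measured. Duplicates of two independent experiments.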

Mus musculus [5] = experiment: Immuno-adjuvant activity in NIH/OlaHsd mouse assessed as increase in ovalbumin specific IgG production in sera at 0.15 micromol administered subcutaneously on day 1 and as booster dose on day 21 and 28 with ovalbumin loaded liposomes by ELISA; type: functional, organism-based; conditions: dose 0.15 µmol, time 28.0 day
Method in brief: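 Groups of 5 female NIH/OlaHsd mice, 2.0–2.5 months old, immunized with ovalbumin-loaded liposomes (10 μg ovalbumin per dose) containing 0.15 μmol adjuvant per dose. Liposomes were neutral (PC–cholesterol 7:5), anionic (PC–cholesterol–dicetylphosphate 7:5:1) or mannosylated (PC–cholesterol–mannose-PEG-PA 7:5:0.5). Serum ovalbumin-specific IgG, IgG1 and IgG2a measured 1 week after the second booster. Mean ± SEM.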

PBMC [6] = experiment: Immunostimulatory activity in human PBMC cells assessed as increase in TNF-alpha production at 2 uM incubated for 18 hrs by flow cytometry analysis; type: functional, cell-based; method in brief: as §2
Mus musculus [7] = experiment: Immuno-adjuvant activity in NIH/OlaHsd mouse assessed as increase in ovalbumin specific […] associated IgG1 production in sera at 0.30 micromol administered subcutaneously on day 1 and as booster dose on day 21 with ovalbumin loaded neutral liposomes and measured 1 week post booster dose by ELISA; type: functional, organism-based; conditions: dose 0.3 µmol, time 28.0 day
Method in brief: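 Groups of 5 female NIH/OlaHsd mice, 2.0–2.5 months old, immunized with ovalbumin-loaded neutral liposomes (10 μg ovalbumin per dose) containing 0.30 μmol adjuvant per dose, plus one booster dose. Serum ovalbumin-specific IgG, IgG1 and IgG2a measured 1 week after the booster. Mean ± SEM of 5 mice.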

With CCCCCCCCCCCCCCCCCC(=O)Oc1ccc(/C=C/C(=O)NCC(=O)N[C@H](C(=O)N[C@H](CCC(=O)OCC)C(=O)OCC)C(C)C)cc1OC as the molecule, how does the Activity [1] read?
Its Activity is “Non-Toxic”.

What about the Activity (K562 [2]) of the same molecule?
The Activity was “inactive”.

What about the Activity (PBMC [3]) of the same molecule?
Its Activity is “Active”.

And the Activity (K562 [4])?
The Activity was “Active”.

What about the Activity (BMDC) of the same molecule?
Its Activity is “Active”.

What about the Activity (Mus musculus [5]) of the same molecule?
Its Activity is “Active”.

What about the Activity (PBMC [6]) of the same molecule?
The Activity was “inactive”.

And the Activity (Mus musculus [7])?
The Activity was “Active”.
